Rows were chosen to be rich in hits. Some 1.4% of all compounds tested hit in one or more screens of this group.
CAL PDZ FP-1: untagged CAL PDZ binding inhibitors, primary screen, biochemical, fluorescence polarization, HTS; Golgi-associated PDZ and coiled-coil motif-containing protein (Homo sapiens), Q9HD26; purified CAL PDZ, TMR-peptide fluorescence polarization, 1 h; inhibition, % at 24.9 µM; 0.92% of 300,000 active;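 active = mean inhibition of at least 30% with at least half of replicates also reaching 30%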;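 note: 0% = DMSO neutral control and 100% = excess unlabeled competitor peptide PRC23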
Arr AP2 block: inhibitors of beta-arrestin/AP2 binding, primary screen, biochemical, GPCR trafficking, flow cytometry; inhibition, % at 10 µM; FITC-arrestin peptide / GST-AP2 beads; AP2 beta2 appendage carries R879A mutation; 0.31% of 340,000 active; beta-arrestin 1 C-terminal peptide binding to AP2 beta2-adaptin appendage (human);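 active = inhibition above a set limit, near 3 SD of compounds lacking own fluorescence, cut at about 54% in these data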;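 note: plate controls were DMSO wells for no effect and 5 µM unlabelled arrestin peptide for full effect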
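Assay system: GST-AP2 R879A bound to glutathione beads, E. coli-expressed; Medium: PBS with 0.05% Tween 20 and 0.1% BSA; Also added: fluorescein-tagged arrestin peptide at 50 nM final; Timing: 12 min plus 1 h, RT; Measured by: flow cytometry, FL1 (488/535 nm); Evaluation: percent drop in bead-associated FITC signal.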
Tn6 DDE FP: inhibitors of Tn6 peptide binding to fibrin DD(E), primary screen, biochemical, fluorescence polarization, human fibrin, Tn6 probe; Fibrinogen beta chain (Homo sapiens), P02675; Fibrin DD(E) TRITC-Tn6 fluorescence polarization displacement; inhibition, % at 8.3 µM; 0.21% of 370,000 active; AID 720509, 2013;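 active = inhibition above a per-campaign cutoff: mean of compounds within control limits plus 3 SD, cut at about 15% in these data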;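 note: 0% = median of all compound wells on the plate and 100% = blocking peptide control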
Tn7 DDE FP: inhibitors of Tn7 peptide binding to fibrin DD(E), primary screen, biochemical, fluorescence polarization, human fibrin, Tn7 probe | FP displacement of FITC-Tn7 peptide from fibrin DD(E); 0% = median of compound wells per plate | 0.13% of 370,000 active | inhibition, % at 8.3 µM | Fibrinogen beta chain (Homo sapiens), P02675 | AID 720508, 2013;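 active = inhibition above the mean of compounds falling within the control limits plus 3 SD of them, cut at about 14% in these data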;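 note: 0% = plate median of compound wells and 100% = 10 µM Aha-Tn7 peptide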
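Measure: % inhibition scaled between sample-field median and high-control FP; Test system: human fibrin DD(E); Quantity: 2 µM final DD(E) protein; Doses: one dose, 8.3 µM nominal; Schedule: compound with protein 10 min, then 3 h after probe, room temperature; Detection: fluorescence polarization; Medium: Tris buffer with calcium and detergent, pH 7.8.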
CAL PDZ FP-2: CAL PDZ peptide-binding inhibitors, primary screen, biochemical, fluorescence polarization, Cer-tagged CAL PDZ, HTS | purified CAL PDZ, TMR-peptide fluorescence polarization, 1 h | inhibition, % at 20 µM | 0.02% of 330,000 active | AID 504414, 2011;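 active = highest replicate inhibition of at least 40%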;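 note: plate controls were DMSO neutral control wells for no effect and unlabeled competitor peptide control wells for full effect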
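Test system: tagged CAL PDZ domain / Buffer or medium: sodium phosphate/NaCl buffer pH 7.4 with TCEP, IgG, Thesit / Reagent: TMR-labelled reporter peptide T*-PRC34 bound in PDZ groove / Compound dosing: single point, 20 µM / Schedule: 1 h incubation at room temperature before polarization reading / Technique: fluorescence polarization (mP) / Benchmarks: unlabelled peptide, DMSO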
Arr AP2 CP1: inhibitors of arrestin peptide binding to AP2, confirmation, biochemical, cherry pick 1, flow cytometry beads | shares compounds with Arr AP2 block | 2% of 1,300 active | AID 504908, 2011 | GST-AP2 beads, FITC arrestin peptide binding; GST-fused beta2-adaptin appendage, R879A mutant | inhibition, % at 10 µM;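 active = inhibition above a set limit, roughly 3 SD of non-fluorescent compound noise, cut at about 38% in these data; inactive = inhibition at or below that limit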;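 note: loss of bead fluorescence from 50 nM FITC arrestin peptide bound to appendage; 0% = negative control wells and 100% = excess unlabelled arrestin peptide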
Target sequence (P63010 whole entry, looked up, the tested form may be a part, one chain of several): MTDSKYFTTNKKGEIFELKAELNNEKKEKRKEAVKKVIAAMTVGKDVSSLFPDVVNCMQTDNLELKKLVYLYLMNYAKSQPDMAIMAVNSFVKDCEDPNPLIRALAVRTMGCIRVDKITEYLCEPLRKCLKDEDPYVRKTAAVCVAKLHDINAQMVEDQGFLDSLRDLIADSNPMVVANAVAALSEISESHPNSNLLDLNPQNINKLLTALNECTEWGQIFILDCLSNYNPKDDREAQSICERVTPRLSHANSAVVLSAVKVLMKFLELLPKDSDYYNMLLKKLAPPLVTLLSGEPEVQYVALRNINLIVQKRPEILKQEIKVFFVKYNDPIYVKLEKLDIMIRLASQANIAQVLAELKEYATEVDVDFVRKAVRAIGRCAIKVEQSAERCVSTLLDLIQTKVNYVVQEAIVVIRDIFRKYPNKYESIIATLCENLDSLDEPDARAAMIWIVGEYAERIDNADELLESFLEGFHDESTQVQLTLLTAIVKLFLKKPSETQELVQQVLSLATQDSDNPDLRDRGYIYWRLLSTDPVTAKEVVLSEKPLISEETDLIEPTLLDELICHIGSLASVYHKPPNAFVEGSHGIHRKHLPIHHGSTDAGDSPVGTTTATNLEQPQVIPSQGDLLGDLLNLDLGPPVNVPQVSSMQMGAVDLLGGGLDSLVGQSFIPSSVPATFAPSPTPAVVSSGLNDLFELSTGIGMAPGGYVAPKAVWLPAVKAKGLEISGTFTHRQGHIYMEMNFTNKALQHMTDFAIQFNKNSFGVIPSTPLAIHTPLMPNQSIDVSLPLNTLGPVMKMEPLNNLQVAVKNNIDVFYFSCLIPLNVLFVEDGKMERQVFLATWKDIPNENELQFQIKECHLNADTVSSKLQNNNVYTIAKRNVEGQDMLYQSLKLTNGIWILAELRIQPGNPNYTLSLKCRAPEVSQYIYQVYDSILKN
GST GSH counter: GST-fluorescein capture on glutathione beads, confirmation, artefact control for arrestin-AP2 inhibitor project, biochemical, cherry pick 1, flow cytometry | shares compounds with Arr AP2 block | GST-fluorescein binding to GSH beads, fluorescence, counter-screen | inhibition, % at 10 µM | 2% of 1,300 active | AID 588338, 2011;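 active = inhibition above 50%, about 3 SD of the inhibition seen with non-fluorescent compounds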;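 note: fluorescein maleimide labelled GST captured on 4 micron glutathione beads; higher means more loss of bead fluorescence from quenching or blocked binding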
Starred values were filed as active, the others as inactive; . = not tested or not shown; + = active, no number; ! = not confirmed by another sample.

SMILES	CAL PDZ FP-1	Arr AP2 block	Tn6 DDE FP	Tn7 DDE FP	CAL PDZ FP-2	Arr AP2 CP1	GST GSH counter
O=C(NC1CCCCC1)N1CCN(CCc2ccccc2)CC1	-3	54*	-1	2	.	-2	-2
COC(=O)c1ccc(C(=O)Nc2ccc(C(C)C)cc2N)cc1	-2	57*	3	-3	0	15	-2
CCn1c(=O)n(CC(=O)Nc2cc(OC)ccc2OC)c(=O)c2ccccc21	.	26	6	5	-2	-5	15
CCCNC(=O)[C@@H]1CCCN1C(=O)C1CCN(S(=O)(=O)c2ccc(C)cc2)CC1	-3	54*	-6	6	-2	5	-2
O=C(CCC(=O)N1CCN(S(=O)(=O)c2ccc(Cl)cc2)CC1)NCc1ccccc1	-6	58*	10	0	0	10	-1
COc1cccc(-n2nc3c(=S)[nH]nc(C)c3c2C)c1	-3	85*	5	4	0	17	-4
COc1ccc(C(C)NC(=O)c2ccc(Cl)cc2)cc1OC (stereo not given)	-3	8	-6	1	1	.	.
C=CCNC(=O)NCC1CCN(Cc2ccc(OC)cc2)CC1	.	.	2	-2	.	.	.
COc1ccc(CNC(=O)CN(CC2CCCO2)C(=O)CNS(=O)(=O)c2ccc(C)cc2)cc1 (stereo not given)	-2	77*	7	2	-6	-4	1
COc1ccc(CN(C)C(=O)CNC(=O)CNC(=O)c2ccc(Cl)cc2Cl)cc1F	+	-5	-2	-5	-1	.	.
Cc1ccc(N2CCN(CCCN3C(=O)C4CCCN4C3=O)CC2)cc1 (stereo not given)	52*	6	5	-2	0	.	.
COCCCN1C(=O)[C@H](CC(=O)NCCCN2CCCC2=O)[C@]2(C(=O)OC)CCCCC=C12	.	.	-3	7	.	.	.
COC(=O)N1CCCC1c1cccc2[nH]cc(C)c12 (stereo not given)	.	.	-5	-5	.	.	.
O=C(Nc1ccc(N2C(=O)CC3(CCCCC3)C2=O)c(Cl)c1)c1ccccn1	.	.	-1	2	.	.	.
CN(C)c1ccc(/C=N\Nc2nc(-c3ccccc3)cc(=O)[nH]2)cc1	71*	102*	-6	-5	1	-2	-2
COc1ccc(CCN(C)C(=O)C2CCN(Cc3ccccc3)CC2)cc1OC	-1	-5	1	-1	-4	.	.
CCc1nnc(SCC(=O)Nc2ccc(C(C)=O)cc2)nc1CC	-1	83*	2	-5	-1	18	1
N#CCC[C@@H]1CC[C@]2(CCCN(C(=O)c3ccc4ccccc4n3)C2)O1	.	.	-1	13	.	.	.
COc1cccc(CNC(=O)c2ccncc2)c1	-3	68*	5	11	-1	-5	-2
COc1ccc(C(=O)NC2CC3CCCC(C2)N3Cc2ccccc2)cc1 (stereo not given)	-4	-8	0	-8	-22	.	.
O=C(OC1CCOC1=O)c1cccc(S(=O)(=O)Nc2cccc(Cl)c2)c1 (stereo not given)	2	63*	-9	-6	-1	-10	-4
COc1ccc(CCN(C)C(=O)c2cc(-c3ccccc3)nc3ccc(C)cc23)cc1OC	-1	67*	4	5	-1	8	2
COc1ccc(NC(=O)c2cc(C)nc3ccccc23)cc1S(=O)(=O)N1CCOCC1	-6	6	1	5	0	-10	-5
CCOc1ccc(NS(=O)(=O)c2ccc(N)cc2)cc1	-2	16	-1	5	-1	.	.
Cc1ccc(CN(C(=O)c2ccccc2[N+](=O)[O-])C2CCS(=O)(=O)C2)o1 (stereo not given)	.	34	4	-5	0	.	.
SMILES	CAL PDZ FP-1	Arr AP2 block	Tn6 DDE FP	Tn7 DDE FP	CAL PDZ FP-2	Arr AP2 CP1	GST GSH counter
CN1CCN(S(=O)(=O)c2cccc(C(=O)NC3CCCC3)c2)CC1	-4	60*	2	-1	-2	3	3
COCc1ccc(CN2CCC(C(=O)Nc3cccc(-c4cccc(Cl)c4)c3)CC2)o1	-6	57*	-6	-2	-2	9	0
O=C(O)c1cccc(S(=O)(=O)NNc2ccccc2C(F)(F)F)c1	+	23	14	0	0	.	.
Cc1ccc(NC(=O)c2ccc(CSc3nnc(-c4ccncc4)n3C)cc2)cc1	-3	85*	1	0	0	3	8
Cc1ccc(C)c(NC(=O)COC(=O)c2cc3ccccc3oc2=O)c1	-5	66*	2	-4	1	2	5
Clc1ccc([C@H]2OC[C@@]3(CNCc4ccccn4)CS[C@H](c4ccc(Cl)cc4)N23)cc1	.	.	1	-2	.	.	.
Cc1cccc(-c2cccc3c4c([nH]c23)[C@@H]2C[C@H]3[C@@H](C(=O)N2CC4)[C@H](C)ON3C)c1	.	.	-8	1	.	.	.
CN(C)c1cccc(/C=C2\CC3(OC(=O)c4ccc(F)cc4)CCCN2C3)c1 (stereo not given)	.	.	4	3	.	.	.
Nc1nc(NCc2ccccc2)nc(NCCO)c1[N+](=O)[O-]	-1	56*	0	3	-1	-6	-7
O=C(Cn1nnc(-c2ccncc2)n1)Nc1ccc(F)cc1F	.	.	2	-3	.	.	.
COc1ccc(N2CCN(C(CNS(=O)(=O)c3cc(F)ccc3F)c3cccnc3)CC2)cc1 (stereo not given)	0	84*	-3	2	-1	16	-11
C=CCN(CC#Cc1ccc(C)cc1)Cc1ccc(OC)cc1OC	.	.	-1	-3	.	.	.
CN(C(=O)c1ccccc1OCC(=O)Nc1ccc(Br)cc1)c1ccccc1	.	.	10	5	.	.	.
COc1ccc(OC)c(S(=O)(=O)N2CCCC(C(=O)N3CCN(Cc4ccccc4)CC3)C2)c1 (stereo not given)	.	.	-4	2	.	.	.
C[C@@H]1COc2cccc(NCCO)c2S(=O)(=O)N1	.	.	5	2	.	.	.
CC(C)C[C@@H]1COc2cccc(N3CCCC3)c2S(=O)(=O)N1C	.	.	7	-1	.	.	.
O=C(Nc1ccc2c(c1)OCO2)OC1CCC12CCC(c1ccccc1)CC2 (stereo not given)	.	.	2	-1	.	.	.

Source: PubChem
